We go through 12 compounds from ChEMBL document CHEMBL1212872, “Dual inhibitors of inosine monophosphate dehydrogenase and histone deacetylase based on a cinnamic hydroxamic acid core structure” (Bioorg Med Chem, 2010).

Some results are limits rather than exact numbers.

What is called IC50 is the midpoint of a concentration-inhibition curve. The low end stands for greater potency in that assay, the high end for weaker potency in that assay.

The target in test [1] is Inosine-5'-monophosphate dehydrogenase 1 (Homo sapiens, UniProt P20839). Description: Inhibition of human IMPDH1. The note with it: read-out: Ki(app). The procedure, abridged:
(§1)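 Run in duplicate with IMPDH1 at 150 nM or IMPDH2 at 50 nM, across a range of inhibitor concentrations. Buffer: 50 mM Tris pH 8.0, 100 mM KCl, 1 mM DTT, with 100 µM IMP and 100 µM NAD, at 25 °C. NADH formation followed at 340 nm. IC50 from a variable-slope sigmoidal fit of steady-state velocities; apparent Ki from the Morrison equation.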

Test [2] has as its target Inosine-5'-monophosphate dehydrogenase 2 (Homo sapiens, UniProt P12268). Description: Inhibition of human IMPDH2. The note with it: read-out: Ki(app). The procedure, abridged:
as §1

A short description of test [3]: Inhibition of nuclear extract HDAC. The procedure, abridged: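 HDAC nuclear extract tested with a commercial HDAC activity/inhibitor screening kit per its protocol. Inhibitors were dissolved in DMSO or methanol. IC50 from a variable-slope sigmoidal fit of end-point fractional fluorescence. Autofluorescence corrected using a compound concentration curve run under background-well conditions.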

Another test relates to K562. Description: Antiproliferative activity against human K562 cells after 72 hrs by MTS assay. Type of test: functional, cell-based. The following applies: K562, 72 h. In general terms: Formazan colour is commonly taken as a measure of viable cells.

Inosine-5'-monophosphate dehydrogenase 1, sequence (P20839 whole entry): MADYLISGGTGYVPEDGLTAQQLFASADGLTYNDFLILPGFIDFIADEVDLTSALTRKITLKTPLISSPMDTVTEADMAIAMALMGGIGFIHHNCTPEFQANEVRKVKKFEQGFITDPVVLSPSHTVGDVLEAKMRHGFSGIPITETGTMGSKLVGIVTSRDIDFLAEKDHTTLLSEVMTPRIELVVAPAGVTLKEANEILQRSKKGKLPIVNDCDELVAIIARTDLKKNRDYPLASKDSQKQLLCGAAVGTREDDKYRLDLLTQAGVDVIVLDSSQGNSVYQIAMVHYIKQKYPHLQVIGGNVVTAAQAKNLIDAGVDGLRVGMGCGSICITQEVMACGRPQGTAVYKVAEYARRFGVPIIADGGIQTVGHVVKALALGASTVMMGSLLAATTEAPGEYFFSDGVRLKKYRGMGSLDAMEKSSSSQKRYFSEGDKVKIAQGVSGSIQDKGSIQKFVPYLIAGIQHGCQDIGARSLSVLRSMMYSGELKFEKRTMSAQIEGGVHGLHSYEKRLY

For `COc1cc(NC(=O)Nc2cccc(/C=C/C(=O)NO)c2)ccc1C#N`, the Ki in test [1] was 8.2 µM; in test [2], 1.2 µM. Besides, the IC50 stood at 3.4 µM in test [3] and 38 µM in the test with K562.
The matching figures for `COc1cc(NC(=O)C(=O)NCc2cccc(/C=C/C(=O)NO)c2)ccc1-c1cnco1`: 4.4 µM, 1.5 µM, 0.89 µM and > 100 µM.
For `COc1cc(NC(=O)NCc2cccc(/C=C/C(=O)NO)c2)ccc1C#N` the same measures were 44 µM, 2.6 µM, 0.64 µM and 28 µM.
In the case of `COc1cc(NC(=O)NCc2ccc(/C=C/C(=O)NO)cc2)ccc1-c1cnco1`, the Ki in test [1] is 7.8 µM; in test [2], 1.2 µM. In addition, the half-inhibitory concentration (IC50) in test [3] turned out to be 0.026 µM; with K562, 3.5 µM.
For `COc1cc(NC(=O)Nc2cccc(/C=C/C(=O)NO)c2)ccc1-c1cnco1` the same measures were 0.58 µM, 0.12 µM, 3 µM and > 100 µM.
For `COc1cc(NC(=O)C(=O)Nc2cccc(/C=C/C(=O)NO)c2)ccc1-c1cnco1` the same measures were 0.46 µM, 0.2 µM, 1.8 µM and 28 µM.
The matching figures for `COc1cc(NC(=O)Nc2ccc(/C=C/C(=O)NO)cc2)ccc1C#N`: 1.2 µM, 0.23 µM, 0.63 µM and 4 µM.
For `COc1cc(NC(=O)NCc2ccc(/C=C/C(=O)NO)cc2)ccc1C#N`, the Ki is > 100 µM in test [1] and 11 µM in test [2]. In addition, the IC50 in test [3] turned out to be 0.036 µM.
Consider `COc1cc(NC(=O)C(=O)NCc2ccc(/C=C/C(=O)NO)cc2)ccc1-c1cnco1`, for which the Ki in test [1] was 17 µM; in test [2] it was 1.4 µM. Also, the IC50 in test [3] was found to be 0.23 µM; with K562 it was 5.3 µM.
The matching figures for `COc1cc(NC(=O)NCc2cccc(/C=C/C(=O)NO)c2)ccc1-c1cnco1`: 2.3 µM, 0.34 µM, 0.83 µM and 18 µM.
The matching figures for `COc1cc(NC(=O)Nc2ccc(/C=C/C(=O)NO)cc2)ccc1-c1cnco1`: 0.3 µM, 0.25 µM, 0.55 µM and 4.9 µM.
For `COc1cc(NC(=O)C(=O)Nc2ccc(/C=C/C(=O)NO)cc2)ccc1-c1cnco1` the same measures were 7.1 µM, 1.8 µM, 17 µM and 72 µM.
